ChEMBL document CHEMBL1122149, “Beta-carbolines: synthesis and neurochemical and pharmacological actions on brain benzodiazepine receptors” (J Med Chem, 1982)

Biological target: T1, GABA-A receptor; anion channel (Rattus norvegicus) (UniProt O09028+P15431+P18506+P18508+P19969+P20236+P23574+P23576+P28471+P28473+P30191+P62813+P63079+P63138+Q91ZM7+Q9ES14)
Assay: Hill coefficient for inhibition of ~2 nM [3H]diazepam binding to GABA-A benzodiazepine receptor of rat cerebral cortical membrane
Procedure, shortened: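 Rat cerebral cortex tissue was homogenized in 100 volumes of 50 mM Tris-HCl pH 7.4 and washed three times by centrifugation at 20000g. […] Hill coefficients came from least mean squares regression of the inhibition curves.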

**Q.** `O=Cc1cc2c3ccccc3nc-2c[nH]1` was tested. Which Hill coefficient did it give?
**A.** 0.93

**Q.** Which Hill coefficient does the source give for `COC(=O)c1cc2c(cn1)[nH]c1ccccc12` [BETA-CCM] here?
**A.** 0.7

**Q.** Which Hill coefficient does the source give for `O=C(O)c1cc2c3ccccc3nc-2c[nH]1` here?
**A.** 0.72

**Q.** `OCc1cc2c3ccccc3nc-2c[nH]1` was tested. Which Hill coefficient did it give?
**A.** 0.93

**Q.** How did the Hill coefficient turn out when `CC(=O)c1cc2c3ccccc3nc-2c[nH]1` was run?
**A.** 0.73

Biological target: T1, GABA-A receptor; anion channel (Rattus norvegicus)

**Q.** With `CCOC(=O)c1cc2c(cn1)[nH]c1ccccc12` as the compound, how does the Hill coefficient read?
**A.** 0.74

Biological target: GABA-A receptor; anion channel
Assay: In vitro inhibition of [3H]diazepam binding to benzodiazepine receptor in rat cerebral cortical membrane
Assay type: cell membranes

**Q.** For `O=Cc1cc2c3ccccc3nc-2c[nH]1`, which Ki is on record?
**A.** 0.0623 µM

**Q.** `O=Cc1cccnc1` [NICOTINALDEHYDE] was tested. Which Ki did it give?
**A.** > 100 µM

**Q.** For `COC(=O)C1Cc2c([nH]c3ccccc23)C(c2ccccc2)N1` (stereo in doubt; 49), which Ki is on record?
**A.** 54 µM

**Q.** With `COC(=O)c1cc2c(cn1)[nH]c1ccccc12` [BETA-CCM] as the compound, how does the Ki read?
**A.** 0.00105 µM

**Q.** `CC(O)c1cc2c3ccccc3nc-2c[nH]1` (configuration not stated) was tested. Which Ki did it give?
**A.** 3.16 µM

**Q.** For `O=Cc1cnc2ccccc2c1`, which Ki is on record?
**A.** > 100 µM

**Q.** With `O=Cc1ccccn1` [2-PYRIDINECARBOXALDEHYDE] as the compound, how does the Ki read?
**A.** > 100 µM

**Q.** With `CCc1nc(C(=O)OC)cc2c1[nH]c1ccccc12` as the compound, how does the Ki read?
**A.** 7.54 µM

**Q.** How did the Ki turn out when `COc1ccc2[nH]c3c(c2c1)C=CNC3` was run?
**A.** > 500 µM

**Q.** How did the Ki turn out when `CN(C)CCc1c[nH]c2ccc(O)cc12` [BUFOTENINE] was run?
**A.** > 100 µM

**Q.** How did the Ki turn out when `COC(=O)C(Cc1c[nH]c2ccccc12)N(C)C` (configuration not stated) was run?
**A.** > 100 µM

**Q.** For `COC(=O)C1=Cc2c([nH]c3ccccc23)C(c2cccnc2)N1` (configuration not stated), which Ki is on record?
**A.** 6.25 µM

**Q.** `COC(=O)c1cc2ccccc2cn1` was tested. Which Ki did it give?
**A.** 13.2 µM

**Q.** With `c1ccc2c(c1)[nH]c1cnccc12` [NORHARMANE] as the compound, how does the Ki read?
**A.** 1.62 µM

**Q.** For `COC(=O)C1Cc2ccccc2CN1` (configuration not stated), which Ki is on record?
**A.** > 100 µM

**Q.** `CN(C)CCc1c[nH]c2ccccc12` was tested. Which Ki did it give?
**A.** > 100 µM

**Q.** `COC(=O)C1CC2=C(C(c3ccccc3)N1)N(C)c1ccccc1C2` (configuration not stated) was tested. Which Ki did it give?
**A.** > 100 µM

**Q.** `COC(=O)C1Cc2c([nH]c3ccc(O)cc23)CN1` (configuration not stated) was tested. Which Ki did it give?
**A.** 0.573 µM

**Q.** With `Oc1cc2c(cc1O)CNCC2` as the compound, how does the Ki read?
**A.** > 100 µM

**Q.** Which Ki does the source give for `COC(=O)c1cc2c([nH]c3ccccc32)c(-c2ccccc2)n1` here?
**A.** 3.89 µM

**Q.** With `Oc1ccc2[nH]c3c(c2c1)C=CNC3` as the compound, how does the Ki read?
**A.** > 100 µM

**Q.** How did the Ki turn out when `COc1cc2c(cc1OC)CNCC2` was run?
**A.** > 100 µM

**Q.** Which Ki does the source give for `CCCOC(=O)c1cc2c(cn1)[nH]c1ccccc12` here?
**A.** 0.001 µM

**Q.** Which Ki does the source give for `CN1C=Cc2c([nH]c3ccccc23)C1` here?
**A.** > 100 µM

**Q.** For `O=C(O)C1Cc2c([nH]c3ccccc23)C(c2ccccc2)N1` (configuration not stated), which Ki is on record?
**A.** 6.11 µM

**Q.** For `COC(=O)C1Cc2c([nH]c3ccccc23)C(c2ccccc2)N1` (stereo in doubt; 60), which Ki is on record?
**A.** 174 µM

**Q.** How did the Ki turn out when `Cc1nccc2c1[nH]c1ccccc12` [HARMAN] was run?
**A.** 12.4 µM

**Q.** `COC(=O)C1Cc2c([nH]c3ccccc23)C(CO)N1` (stereo in doubt; 18) was tested. Which Ki did it give?
**A.** 0.51 µM

**Q.** With `O=C(O)c1cc2c3ccccc3nc-2c[nH]1` as the compound, how does the Ki read?
**A.** 24 µM

**Q.** `C1=Cc2c([nH]c3ccccc23)CN1` was tested. Which Ki did it give?
**A.** > 100 µM

**Q.** With `COC(=O)C1Cc2c([nH]c3ccccc23)C(CO)N1` (stereo in doubt; 17) as the compound, how does the Ki read?
**A.** 5 µM

**Q.** With `COC(=O)c1cnc2ccccc2c1` as the compound, how does the Ki read?
**A.** > 100 µM

**Q.** Which Ki does the source give for `COC(=O)c1cc2c(cn1)[nH]c1ccc(O)cc12` here?
**A.** 0.00266 µM

**Q.** How did the Ki turn out when `O=C(O)C1Cc2ccccc2CN1` (configuration not stated) was run?
**A.** > 100 µM

**Q.** `COC(=O)c1cc2c3ccccc3n(C)c2cn1` was tested. Which Ki did it give?
**A.** > 50 µM

**Q.** For `OCc1cc2c3ccccc3nc-2c[nH]1`, which Ki is on record?
**A.** 1.47 µM

**Q.** For `CCC1NC(C(=O)OC)=Cc2c1n(C)c1ccccc21` (configuration not stated), which Ki is on record?
**A.** > 100 µM

**Q.** Which Ki does the source give for `O=C(O)c1cnc2ccccc2c1` here?
**A.** > 100 µM

**Q.** For `CCC1NC(C(=O)OC)Cc2c1[nH]c1ccc(O)cc21` (stereo in doubt; 14a), which Ki is on record?
**A.** > 100 µM

**Q.** With `COC(=O)C1Cc2c([nH]c3ccccc23)C(C)N1` (configuration not stated) as the compound, how does the Ki read?
**A.** > 50 µM

**Q.** With `CC(=O)c1ccccn1` as the compound, how does the Ki read?
**A.** > 100 µM

**Q.** For `CCC1NC(C(=O)OC)Cc2c1[nH]c1ccc(O)cc21` (stereo in doubt; 14a+14b), which Ki is on record?
**A.** 39 µM

**Q.** How did the Ki turn out when `CC(=O)c1cc2c3ccccc3nc-2c[nH]1` was run?
**A.** 0.058 µM

**Q.** How did the Ki turn out when `CCOC(=O)c1cc2c(cn1)[nH]c1ccccc12` was run?
**A.** 0.0011 µM

**Q.** `c1ccc2cnccc2c1` [ISOQUINOLINE] was tested. Which Ki did it give?
**A.** > 100 µM

**Q.** `CCC1NC(C(=O)OC)Cc2c1[nH]c1ccccc21` (configuration not stated) was tested. Which Ki did it give?
**A.** > 100 µM
